pKi: −log10 of the molar value. Active and inactive are the calls of the source. No cut-off for these calls is given here.
Experiments:
Bos taurus = species on record: Bos taurus; assay: Displacement of [3H]flumazenil from GABAA/Benzodiazepine receptor in bovine brain at 10 uM
In short: (§1)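 Bovine brain membranes; displacement of specific [3H]flumazenil (Ro15-1788) binding. Percent inhibition measured at 10 μM; Ki determined only when inhibition at that concentration exceeded 80%. Ki given as mean ± SEM of five determinations.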

[1] = Displacement of [3H]flumazenil from GABAA/Benzodiazepine receptor in bovine brain; design: species or system Bos taurus; in short: as §1
Mus musculus [2] = assay: Effect on explorative capacity in CD1 albino mouse assessed as curiosity-related number of head plugging activity on hole at 50 mg/kg, po after 30 mins by hole-board test; format: functional
In short: (§2)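 Hole-board test in male CD-1 mice: animals placed singly on the board and allowed to explore panel and holes. Test run 30 min after po dosing in 1% CMC (10 mL/kg). Hole entries (curiosity) and plane movements (spontaneous motility) counted; 10 mice per group, compared with CMC controls.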

Mus musculus [3] = assay: Anticonvulsant activity against pentylenetetrazole-induced shock in CD1 albino mouse assessed as shock latency at 30 mg/kg, po preincubated for 30 mins before pentylenetetrazole challenge measured for 30 mins (RVb=253.1 +/- 13 seconds); format: functional; details: 30 mg/kg
Mus musculus [4] = assay: Effect on explorative capacity in CD1 albino mouse assessed as curiosity-related number of head plugging activity on hole at 10 mg/kg, po after 30 mins by hole-board test; format: functional; in short: as §2
Mus musculus [5] = assay: Effect on spontaneous motility in CD1 albino mouse assessed as number of movement on plane board at 100 mg/kg, po after 30 mins by hole-board test; format: functional; in short: as §2
Mus musculus [6] = assay: Effect on motor coordination in CD1 albino mouse assessed as number of falls form rotarod at 30 mg/kg, po […] measured for 30 seconds after 30 mins of drug infusion by rotarod test; format: functional; details: 30 mg/kg
In short: (§3)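 Rota-rod in male CD-1 mice with a pretest. Test substance given po in 1% CMC; falls from the rotating rod counted over 30 s, assessed 30 min after treatment.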

Mus musculus [7] = assay: Effect on explorative capacity in CD1 albino mouse assessed as curiosity-related number of head plugging activity on hole at 30 mg/kg, po after 30 mins by hole-board test; format: functional; details: 30 mg/kg; in short: as §2
Mus musculus [8] = assay: Effect on spontaneous motility in CD1 albino mouse assessed as number of movement on plane board at 30 mg/kg, po after 30 mins by hole-board test; format: functional; details: 30 mg/kg; in short: as §2
Mus musculus [9] = assay: Anticonvulsant activity against pentylenetetrazole-induced convulsions in CD1 albino mouse assessed as convulsion latency at 10 mg/kg, po preincubated for 30 mins before pentylenetetrazole challenge measured for 30 mins (RVb=599 +/- 37.6 seconds); format: functional
Mus musculus [10] = assay: Anticonvulsant activity against pentylenetetrazole-induced convulsions in CD1 albino mouse assessed as convulsion latency at 30 mg/kg, po preincubated for 30 mins before pentylenetetrazole challenge measured for 30 mins (RVb=599 +/- 37.6 seconds); format: functional; details: 30 mg/kg
Mus musculus [11] = assay: Effect on explorative capacity in CD1 albino mouse assessed as curiosity-related number of head plugging activity on hole at 100 mg/kg, po after 30 mins by hole-board test; format: functional; in short: as §2
Mus musculus [12] = assay: Effect on motor coordination in CD1 albino mouse assessed as number of falls form rotarod at 10 mg/kg, po […] measured for 30 seconds after 30 mins of dosing by rotarod test; format: functional; in short: as §3
Mus musculus [13] = assay: Effect on spontaneous motility in CD1 albino mouse assessed as number of movement on plane board at 10 mg/kg, po after 30 mins by hole-board test; format: functional; in short: as §2
Mus musculus [14] = assay: Anticonvulsant activity against pentylenetetrazole-induced shock in CD1 albino mouse assessed as shock latency at 10 mg/kg, po preincubated for 30 mins before pentylenetetrazole challenge measured for 30 mins (RVb=253.1 +/- 13 seconds); format: functional
Mus musculus [15] = assay: Effect on spontaneous motility in CD1 albino mouse assessed as number of movement on plane board at 50 mg/kg, po after 30 mins by hole-board test; format: functional; in short: as §2
Mus musculus [16] = assay: Effect on spontaneous motility in CD1 albino mouse assessed as number of movement on plane board at 3 mg/kg, po after 30 mins by hole-board test; format: functional; in short: as §2
Mus musculus [17] = assay: Effect on motor coordination in CD1 albino mouse assessed as number of falls form rotarod at 3 mg/kg, po administered 60 mins before test measured for 30 seconds after 30 mins of drug infusion by rotarod test; format: functional; in short: as §3
Mus musculus [18] = assay: Effect on ethanol-induced sleeping time in CD1 albino mouse assessed as increase in duration of loss of righting reflex at 3 mg/kg, po preincubated 30 mins before ethanol challenge; format: functional, organism-based; design: dose 3 mg/kg
Mus musculus [19] = assay: Anxiolytic activity in CD1 albino mouse at 10 mg/kg, po after 30 mins by light/dark box test; format: functional, organism-based; design: dose 10 mg/kg
In short: (§4)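 Male CD-1 mice (22-24 g) given test substance po in 1% CMC (10 mL/kg), tested 30 min later in a light/dark box. Transfers between compartments and time spent in the illuminated side were measured. Values are mean ± SEM of 15-20 mice; compared with controls.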

Mus musculus [20] = assay: Anticonvulsant activity against pentylenetetrazole-induced convulsions in CD1 albino mouse assessed as convulsion latency at 3 mg/kg, po preincubated for 30 mins before pentylenetetrazole challenge measured for 30 mins (RVb=599 +/- 37.6 seconds); format: functional
Mus musculus [21] = assay: Effect on ethanol-induced sleeping time in CD1 albino mouse assessed as increase in duration of loss of righting reflex at 10 mg/kg, po preincubated 30 mins before ethanol challenge; format: functional, organism-based; design: dose 10 mg/kg
Mus musculus [22] = assay: Effect on learning and memory process in CD1 albino mouse assessed as improvement in retention latency at 10 mg/kg, po after 24 hrs by passive avoidance test; format: functional, organism-based; design: dose 10 mg/kg
In short: (§5)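 Step-through passive avoidance in a two-compartment box (lit and dark compartments joined by a guillotine door). Male CD-1 mice dosed po (1% CMC) 30 min before training; retention tested 24 h later. Training and retention latencies recorded; mean ± SEM of 15-20 mice versus controls.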

Mus musculus [23] = assay: Effect on learning and memory process in CD1 albino mouse assessed as improvement in retention latency at 3 mg/kg, po after 24 hrs by passive avoidance test; format: functional, organism-based; design: dose 3 mg/kg; in short: as §5
Mus musculus [24] = assay: Effect on explorative capacity in CD1 albino mouse assessed as curiosity-related number of head plugging activity on hole at 3 mg/kg, po after 30 mins by hole-board test; format: functional; in short: as §2
Mus musculus [25] = assay: Anxiolytic activity in CD1 albino mouse at 3 mg/kg, po after 30 mins by light/dark box test; format: functional, organism-based; design: dose 3 mg/kg; in short: as §4
Mus musculus [26] = assay: Anticonvulsant activity against pentylenetetrazole-induced shock in CD1 albino mouse assessed as shock latency at 3 mg/kg, po preincubated for 30 mins before pentylenetetrazole challenge measured for 30 mins (RVb=253.1 +/- 13 seconds); format: functional
Mus musculus [27] = assay: Effect on ethanol-induced sleeping time in CD1 albino mouse assessed as increase in duration of loss of righting reflex at 30 mg/kg, po preincubated 30 mins before ethanol challenge; format: functional, organism-based; design: dose 30 mg/kg
Mus musculus [28] = assay: Anxiolytic activity in CD1 albino mouse at 30 mg/kg, po after 30 mins by light/dark box test; format: functional, organism-based; design: dose 30 mg/kg; in short: as §4
Mus musculus [29] = assay: Effect on learning and memory process in CD1 albino mouse assessed as decrease in retention latency at 10 mg/kg, po after 24 hrs by passive avoidance test; format: functional, organism-based; design: dose 10 mg/kg; in short: as §5
Mus musculus [30] = assay: Anxiolytic activity in CD1 albino mouse at 30 mg/kg, po after 30 mins by light/dark box test in presence of flumazenil; format: functional, organism-based; design: dose 30 mg/kg
In short: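 Light/dark box in male CD-1 mice. Test substance given po in 1% CMC 30 min before the test, with flumazenil 100 mg/kg ip (saline) co-treatment. Transfers between compartments and time in the lit side recorded. Mean ± SEM of 15-20 mice.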

Compound	Activity (Bos taurus) [%]	pKi [1]	also measured
O=C(OCc1cccs1)c1cnn2c1n[n+]([O-])c1ccc(C(F)(F)F)cc12	> 80	8.00	
[O-][n+]1nc2ccnn2c2cc(OCc3ccccc3)ccc21	> 80	6.94	
[O-][n+]1nc2c(I)cnn2c2cc(OCc3ccncc3)ccc21	> 80	8.89	Activity (Mus musculus [16]): 93.9; Activity (Mus musculus [17]): 1.4; Activity (Mus musculus [4]): 36.9; Activity (Mus musculus [18]): inactive; Activity (Mus musculus [19]): inactive; Activity (Mus musculus [9]): 610.9 s; Activity (Mus musculus [20]): 565.8 s; Activity (Mus musculus [21]): inactive; Activity (Mus musculus [22]): Active; Activity (Mus musculus [23]): Active; Activity (Mus musculus [24]): 35.5; Activity (Mus musculus [12]): 2.3; Activity (Mus musculus [25]): inactive; Activity (Mus musculus [26]): 183 s; Activity (Mus musculus [13]): 85.1; Activity (Mus musculus [14]): 299 s
CC(Cc1ccccc1)Oc1ccc2c(c1)n1ncc(I)c1n[n+]2[O-] (racemic)	> 80	6.99	
COc1ccccc1COc1ccc2c(c1)n1ncc(I)c1n[n+]2[O-]	> 80	9.38	
CCOC(=O)c1cnn2c1n[n+]([O-])c1ccc(OCc3ccccc3)cc12	> 80	8.68	
CCCCCCCCOc1ccc2c(c1)n1ncc(I)c1n[n+]2[O-]	> 80	5.79	
Ic1cnn2c1nnc1ccc(OCc3ccccc3)cc12	> 80	9.00	
[O-][n+]1nc2ccnn2c2cc(-c3ccccc3)ccc21	10		
CCOc1cnn2c1n[n+]([O-])c1ccc(C(=O)OCc3ccccc3OC)cc12	> 80	9.51	
COc1ccccc1COC(=O)c1cnn2c1n[n+]([O-])c1ccc(Oc3ccccc3)cc12	> 80	8.76	
[O-][n+]1nc2c(I)cnn2c2cc(/C=C/c3ccccc3)ccc21	> 80	5.70	
[O-][n+]1nc2c(I)cnn2c2cc(OCc3cccs3)ccc21	> 80	8.92	
[O-][n+]1nc2c(I)cnn2c2cc(OC3CCCCC3)ccc21	> 80	6.73	
CCOc1ccc2c(c1)n1ncc(C(=O)OCc3cccs3)c1n[n+]2[O-]	> 80	9.07	
CCOC(=O)c1cnn2c1n[n+]([O-])c1ccc(-c3ccccc3)cc12	40		
[O-][n+]1nc2c(I)cnn2c2cc(OCc3ccc(Cl)cc3)ccc21	> 80	7.96	
[O-][n+]1nc2c(I)cnn2c2cc(CCc3ccccc3)ccc21	> 80	6.33	
COc1ccccc1COC(=O)c1ccc2c(c1)n1ncc(Cl)c1n[n+]2[O-]	> 80	9.00	
Cc1ccc2c(c1)n1ncc(C(=O)OCc3cccs3)c1n[n+]2[O-]	> 80	8.85	
[O-][n+]1nc2c(I)cnn2c2cc(OCc3ccco3)ccc21	> 80	9.10	
COc1ccccc1COC(=O)c1ccc2c(c1)n1ncc(C)c1n[n+]2[O-]	> 80	8.64	
COc1ccccc1COC(=O)c1ccc2c(c1)n1ncc(C(F)(F)F)c1n[n+]2[O-]	> 80	8.24	
[O-][n+]1nc2c(I)cnn2c2cc(OCc3ccccc3OC(F)(F)F)ccc21	> 80	8.18	
COc1ccc(COc2ccc3c(c2)n2ncc(I)c2n[n+]3[O-])cc1	> 80	8.35	

Now from value to compound, other results behind:

Activity (Bos taurus) [%]	pKi [1]	Compound	also measured
	8.68	CC(Oc1ccc2c(c1)n1ncc(I)c1n[n+]2[O-])c1ccccc1 (single isomer, unassigned; (-)) [listing 1 of 2 here]	Activity (Mus musculus [2]): 13.3; Activity (Mus musculus [3]): 323.7 s; Activity (Mus musculus [4]; 10 mg/kg): 27; Activity (Mus musculus [5]): 59.2; Activity (Mus musculus [6]): 1.6; Activity (Mus musculus [7]): 34.5; Activity (Mus musculus [8]): 56.8; Activity (Mus musculus [9]; 10 mg/kg): 1078 s; Activity (Mus musculus [10]): 549.2 s; Activity (Mus musculus [11]): 22.9; Activity (Mus musculus [12]; 10 mg/kg): 2; Activity (Mus musculus [13]; 10 mg/kg): 61.9; Activity (Mus musculus [14]; 10 mg/kg): 513 s; Activity (Mus musculus [15]): 44
> 80	9.15	O=C(OCc1cccs1)c1cnn2c1n[n+]([O-])c1ccc(Oc3ccccc3)cc12	
> 80		CC(Oc1ccc2c(c1)n1ncc(I)c1n[n+]2[O-])c1ccccc1 (single isomer, unassigned; (-)) [listing 2 of 2 here]	Activity (Mus musculus [19]): Active; Activity (Mus musculus [27]): inactive; Activity (Mus musculus [28]): Active; Activity (Mus musculus [21]): inactive; Activity (Mus musculus [29]): Active; Activity (Mus musculus [30]): inactive
> 80	6.10	[O-][n+]1nc2c(Br)cnn2c2cc(-c3ccccc3)ccc21	
> 80	7.03	[O-][n+]1nc2c(I)cnn2c2cc(Oc3ccc4ccccc4c3)ccc21	
> 80	6.80	CC(COc1ccc2c(c1)n1ncc(I)c1n[n+]2[O-])c1ccccc1 (racemic)	
> 80	7.17	[O-][n+]1nc2c(-c3ccsc3)cnn2c2cc(Oc3ccccc3)ccc21	
> 80	7.92	CCOC(=O)c1cnn2c1n[n+]([O-])c1ccc(Oc3ccccc3)cc12	
45		[O-][n+]1nc2c(Cl)cnn2c2cc(-c3ccccc3)ccc21	
> 80		CC(Oc1ccc2c(c1)n1ncc(I)c1n[n+]2[O-])c1ccccc1 (racemic) [listing 1 of 2 here]	
> 80	7.37	[O-][n+]1nc2c(Cl)cnn2c2cc(Oc3ccccc3)ccc21	
> 80	7.37	[O-][n+]1nc2c(I)cnn2c2cc(OCCc3ccccc3)ccc21	
> 80	6.02	[O-][n+]1nc2c(I)cnn2c2cc(-c3ccccc3)ccc21	
	8.47	CC(Oc1ccc2c(c1)n1ncc(I)c1n[n+]2[O-])c1ccccc1 (racemic) [listing 2 of 2 here]	

Source: ChEMBL document CHEMBL1158477, “Synthesis, in vivo evaluation, and molecular modeling studies of new pyrazolo[5,1-c][1,2,4]benzotriazine 5-oxide derivatives. Identification of a bifunctional hydrogen bond area related to the inverse agonism” (J Med Chem, 2009)
